Common to all, as to type: functional
One assay concerns SF-295. In words: Growth inhibition of human SF295 cells at 10 uM after 48 hrs by coulter counter analysis. To be noted: SF-295, 48 h, read-out: GI. The method in brief: (§1)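 Single-dose NCI 60-line panel screen of test compounds. Cells grown in RPMI 1640 with 10% FBS. Compounds dissolved in DMSO, then diluted in phosphate buffer saline (final DMSO below 1%). Wells run in duplicate at 6 × 10⁴ cells/ml. Controls held PBS and DMSO at matching dilutions. Incubation 48 h at 37 °C under humidified 5% CO2. Cells diluted tenfold in saline and counted by Coulter counter. Percent growth inhibition taken from mean-graph of treated-cell growth.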

For the next assay, the system named is HOP-92. In words: Growth inhibition of human HOP92 cells at 10 uM after 48 hrs by coulter counter analysis. To be noted: HOP-92, 48 h, read-out: GI. The method in brief: as §1
Another assay concerns OVCAR-3. Kind of assay: Growth inhibition of human OVCAR3 cells at 10 uM after 48 hrs by coulter counter analysis. The following applies: OVCAR-3, 48 h, read-out: GI. In a few lines: as §1
A further assay concerns MOLT-4. In words: Growth inhibition of human MOLT4 cells at 10 uM after 48 hrs by coulter counter analysis. To be noted: MOLT-4, 48 h, read-out: GI. In a few lines: as §1
The subject of another assay is DU-145. In words: Growth inhibition of human DU145 cells at 10 uM after 48 hrs by coulter counter analysis. The following applies: DU-145, 48 h, read-out: GI. The method in brief: as §1
The test system of a further assay is A549. In words: Growth inhibition of human A549/ATCC cells at 10 uM after 48 hrs by coulter counter analysis. The following applies: A549, 48 h, read-out: GI. In a few lines: as §1
Another assay has as its system COLO 205. In words: Growth inhibition of human COLO205 cells at 10 uM after 48 hrs by coulter counter analysis. To be noted: COLO 205, 48 h, read-out: GI. In a few lines: as §1
A further assay has as its system NCI-H522. In words: Growth inhibition of human NCI-H522 cells at 10 uM after 48 hrs by coulter counter analysis. To be noted: NCI-H522, 48 h, read-out: GI. In a few lines:
as §1

In the next assay the test system is NCI-H460. Kind of assay: Growth inhibition of human NCI-H460 cells at 10 uM after 48 hrs by coulter counter analysis. To be noted: NCI-H460, 48 h, read-out: GI. The method in brief:
as §1

The test system of a further assay is MCF7. Kind of assay: Growth inhibition of human MCF7 cells at 10 uM after 48 hrs by coulter counter analysis. The following applies: MCF7, 48 h, read-out: GI. In a few lines: as §1
The next assay deals with M14. In words: Growth inhibition of human M14 cells at 10 uM after 48 hrs by coulter counter analysis. To be noted: M14, 48 h, read-out: GI. In a few lines:
as §1

In the next assay the test system is ACHN. Kind of assay: Growth inhibition of human ACHN cells at 10 uM after 48 hrs by coulter counter analysis. The following applies: read-out: GI. In a few lines:
as §1

For a further assay, the system named is EKVX. In words: Growth inhibition of human EKVX cells at 10 uM after 48 hrs by coulter counter analysis. To be noted: read-out: GI. The method in brief: as §1
Another assay relates to SNB-19. In words: Growth inhibition of human SNB19 cells at 10 uM after 48 hrs by coulter counter analysis. To be noted: SNB-19, 48 h, read-out: GI. The method in brief:
as §1

The test system of a further assay is SK-MEL-2. In words: Growth inhibition of human SK-MEL-2 cells at 10 uM after 48 hrs by coulter counter analysis. To be noted: SK-MEL-2, 48 h, read-out: GI. In a few lines: as §1
A short description of assay [1]: Growth inhibition of human NCI-ADR-RES cells at 10 uM after 48 hrs by coulter counter analysis. The following applies: read-out: GI. In a few lines: as §1
A further assay concerns SR. In words: Growth inhibition of human SR cells at 10 uM after 48 hrs by coulter counter analysis. The following applies: read-out: GI. The method in brief: (§2)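 Single-dose screen in the NCI 60 cell line panel. Cells grown in RPMI 1640 with 10% FBS. Compounds dissolved in DMSO and diluted in phosphate buffered saline, final DMSO under 1%. Duplicate wells seeded from culture at 6 × 10⁴ cells/ml. Incubated 48 h at 37 °C, humidified, 5% CO2. Cells diluted tenfold in saline and Coulter-counted. Percent growth inhibition computed against PBS/DMSO controls.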

A further assay deals with U-251. In words: Growth inhibition of human U251 cells at 10 uM after 48 hrs by coulter counter analysis. The following applies: U-251, 48 h, read-out: GI. In a few lines: as §2
The next assay deals with KM12. Kind of assay: Growth inhibition of human KM12 cells at 10 uM after 48 hrs by coulter counter analysis. The following applies: KM12, 48 h, read-out: GI. The method in brief:
as §1

The subject of another assay is HL-60(TB). In words: Growth inhibition of human HL-60(TB) cells at 10 uM after 48 hrs by coulter counter analysis. To be noted: HL-60, 48 h, read-out: GI. In a few lines:
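Cells grown in RPMI 1640 with 10% FBS. Compound was dissolved in DMSO and diluted in PBS (under 1% DMSO final), then added in duplicate wells to culture at 6 × 10⁴ cells/ml. PBS/DMSO vehicle controls were included. Incubated at 37 °C, humidified 5% CO₂, for 48 h. Cells were diluted 10-fold in saline and Coulter-counted. Single-dose NCI-60 screen, read as percent growth inhibition.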

The test system of another assay is HCT-116. In words: Growth inhibition of human HCT116 cells at 10 uM after 48 hrs by coulter counter analysis. To be noted: HCT-116, 48 h, read-out: GI. The method in brief: as §1
A further assay concerns SNB-75. Kind of assay: Growth inhibition of human SNB75 cells at 10 uM after 48 hrs by coulter counter analysis. The following applies: SNB-75, 48 h, read-out: GI. In a few lines: as §2

For `CCOC(=O)c1sc(NC(=O)CCN2CCN(C)CC2)nc1C`, the inhibition of growth at 10 µM with SF-295, in the assay on HOP-92, in the assay on OVCAR-3, in the assay on MOLT-4, with DU-145 and with A549 was under 10% throughout. Also, the inhibition of growth at 10 µM was under 10% in the assay with COLO 205; 12.9% with NCI-H522; under 10% in the assay on NCI-H460; 16.3% in the assay with MCF7; under 10% with M14; under 10% in the assay on ACHN. The inhibition of growth at 10 µM is 15.9% in the assay on EKVX; under 10% in the assay on SNB-19; under 10% with SK-MEL-2; under 10% in assay [1]; 20.3% with SR; under 10% in the assay with U-251. Further, the inhibition of growth at 10 µM in the assay with KM12, with HL-60(TB), with HCT-116 and in the assay with SNB-75 was under 10% each time.
As to `CCOC(=O)c1sc(NC(=O)CCN2CCN(c3ccccc3)CC2)nc1C`, the inhibition of growth at 10 µM in the assay on SF-295 is under 10%; in the assay with HOP-92 it was 17.5%; in the assay on OVCAR-3, under 10%; in the assay with MOLT-4, under 10%; with DU-145, under 10%; with A549, under 10%. Moreover, the inhibition of growth at 10 µM in the assay on COLO 205, in the assay on NCI-H522, in the assay with NCI-H460, in the assay on MCF7, in the assay on M14 and with ACHN was under 10% throughout. The inhibition of growth at 10 µM (in the assay on EKVX; with SNB-19; with SK-MEL-2; in assay [1]; with SR; in the assay on U-251) was under 10% throughout. Further, the inhibition of growth at 10 µM with KM12, with HL-60(TB), with HCT-116 and in the assay on SNB-75 was under 10% in each case.
Regarding `O=C(CCCl)Nc1nc(-c2ccccc2)cs1`, the inhibition of growth at 10 µM in the assay on SF-295 worked out at 46.3%; in the assay with OVCAR-3, 98%; in the assay with MOLT-4, 40.7%; in the assay on DU-145 it was 89.8%; with A549 it was 53.1%; in the assay with COLO 205 it was 55.6%. Also, the inhibition of growth at 10 µM was 63.6% with NCI-H460; 75.9% in the assay on MCF7; 52.7% in the assay on M14; 50.7% with ACHN; 24.1% in the assay with EKVX; 29.3% with SNB-19. Moreover, the inhibition of growth at 10 µM in the assay with SK-MEL-2 stood at 71.2%; in [1] it was 59.6%; in the assay on SR it was 65.4%; with U-251, 55.8%; in the assay on KM12, 52.6%; in the assay on HL-60(TB) it was 17.9%. Besides, the figures for the inhibition of growth at 10 µM in the assay on HCT-116 and in the assay on SNB-75 were 78.3% and 60.6%, respectively.
On to `CN1CCN(CCC(=O)Nc2nc(-c3ccccc3)cs2)CC1`, for which the inhibition of growth at 10 µM with SF-295 was under 10%; in the assay with HOP-92, 24.5%; in the assay with OVCAR-3 it was under 10%; with MOLT-4, 35.7%; in the assay with DU-145, under 10%; with A549, under 10%. Moreover, the inhibition of growth at 10 µM in the assay with COLO 205 was under 10%; in the assay on NCI-H522, 16.5%; in the assay on NCI-H460 it was under 10%; in the assay on MCF7, 11.8%; with M14, under 10%; with ACHN it was under 10%. Also, the inhibition of growth at 10 µM with EKVX was under 10%; in the assay on SNB-19, under 10%; with SK-MEL-2 it was under 10%; in [1] it was 13%; in the assay with SR, under 10%; with U-251 it was under 10%. Moreover, the inhibition of growth at 10 µM with KM12 is under 10%; in the assay with HL-60(TB), 11.6%; in the assay with HCT-116, under 10%; with SNB-75, 30.5%.
For the compound `O=C(CN1CCN(c2ccccc2)CC1)Nc1nc(-c2ccccc2)cs1`, the inhibition of growth at 10 µM in the assay with SF-295 was 15.9%; in the assay with HOP-92 it was 25.6%; in the assay with OVCAR-3, under 10%; with MOLT-4 it was 31.3%; with DU-145, under 10%; in the assay on A549 it was 17.6%. In addition, the inhibition of growth at 10 µM was 12.4% in the assay on COLO 205; 29.7% with NCI-H522; 25% in the assay with NCI-H460; 19.3% with MCF7; 13.6% with M14; 16.2% with ACHN. For the same compound, the inhibition of growth at 10 µM with EKVX was under 10%; in the assay on SNB-19 it was 10.1%; in the assay with SK-MEL-2, 11.6%; in assay [1], 23%; with SR it was under 10%; in the assay with U-251, under 10%. Further, the inhibition of growth at 10 µM is under 10% in the assay with KM12, 22% in the assay on HL-60(TB), 17.7% in the assay with HCT-116 and 29.7% in the assay on SNB-75.
Take `O=C(CCN1CCN(c2ccccc2)CC1)Nc1nc(-c2ccccc2)cs1`: the inhibition of growth at 10 µM amounted to 13.6% in the assay with SF-295; 59.6% in the assay on HOP-92; 26.1% in the assay with OVCAR-3; 37.9% in the assay with MOLT-4; 18.2% with DU-145; 17.9% in the assay with A549. The inhibition of growth at 10 µM is under 10% in the assay on COLO 205; 21.3% in the assay with NCI-H522; 11.3% in the assay on NCI-H460; 12.7% with MCF7; under 10% in the assay with M14; 16.4% in the assay on ACHN. Also, the inhibition of growth at 10 µM is 24.8% in the assay on EKVX; 10.3% in the assay on SNB-19; under 10% with SK-MEL-2; 34.6% in assay [1]; 19.9% with SR; 15.6% in the assay on U-251. Also, the inhibition of growth at 10 µM with KM12 was 10.7%; in the assay with HL-60(TB), under 10%; in the assay on HCT-116 it was 41.7%; in the assay on SNB-75 it was 28.6%.
